Assay results reported in ChEMBL document CHEMBL3421551, “Puupehenol, a potent antioxidant antimicrobial meroterpenoid from a Hawaiian deep-water Dactylospongia sp. sponge” (J Nat Prod, 2015).
Activity calls are given as the source filed them. The rule behind the calls is not given here.

How the values were obtained:
[1] = Antioxidant activity assessed as ferric reducing antioxidant power at 1 mg/ml by FRAP assay; format: physicochemical
Method in brief: (§1)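 Working reagent was 300 mM acetate buffer (pH 3.6), 10 mM TPTZ in 40 mM HCl and 20 mM FeCl3·6H2O mixed 10:1:1 and warmed to 37 °C. A blank read at 595 nm was taken, then sample was added. After 8 min at room temperature, absorbance was read at 595 nm, in triplicate. FRAP values (μM) came from an FeSO4 standard curve (50–1000 μM) run on each plate.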

Staphylococcus aureus = assay: Antimicrobial activity against Staphylococcus aureus at 10 ug/disc by disc diffusion assay; format: functional; settings: read-out: IZ
Pseudomonas aeruginosa = assay: Antimicrobial activity against Pseudomonas aeruginosa at 10 ug/disc by disc diffusion assay; format: functional, organism-based
Escherichia coli = assay: Antimicrobial activity against Escherichia coli at 10 ug/disc by disc diffusion assay; format: functional; settings: for zone of inhibition at 10 µg/disc: read-out: IZ
Method in brief: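 Disc diffusion assay, tested alongside S. aureus, B. cereus and P. aeruginosa. Discs loaded at 10 μg each, with a methanol disc as the negative control.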

Bacillus cereus = assay: Antimicrobial activity against Bacillus cereus at 10 ug/disc by disc diffusion assay; format: functional; settings: read-out: IZ
[2] = Antioxidant activity assessed as ferric reducing antioxidant power at 0.1 mg/ml by FRAP assay; format: physicochemical; method in brief: as §1

Structure (SMILES)	Activity [1] [µM]	zone of inhibition at 10 µg/disc (Staphylococcus aureus) [mm]	inhibition zone (IZ) (Pseudomonas aeruginosa)	inhibition zone (IZ) (Escherichia coli)	zone of inhibition at 10 µg/disc (Bacillus cereus) [mm]	zone of inhibition at 10 µg/disc (Escherichia coli) [mm]	Activity [2] [µM]
CC1(C)CCC[C@]2(C)[C@H]3[C@H](O)c4cc(O)c(O)cc4O[C@@]3(C)CC[C@@H]12 (relative stereo)	2500	4	inactive	inactive	3	–	–
CO [METHYL ALCOHOL]	4.7	0	inactive	–	0	0	–
O=C1O[C@H]([C@@H](O)CO)C(O)=C1O [ASCORBIC ACID]	–	–	–	–	–	–	870
CC1(C)S[C@@H]2[C@H](NC(=O)[C@H](N)c3ccccc3)C(=O)N2[C@H]1C(=O)O [AMPICILLIN]	–	31	inactive	–	9	20	–
CC1(C)CCC[C@]2(C)[C@H]3C=C4C=C(O)C(=O)C=C4O[C@@]3(C)CC[C@@H]12 [PUUPEHENONE]	2600	4	inactive	inactive	3	–	–
